Data as given in ChEMBL document CHEMBL2029264, “Indole-based fibrates as potential hypolipidemic and antiobesity agents” (J Med Chem, 2012).
Activity calls are given as the source filed them. No cut-off for these calls is given here.

Tests used:
Rattus norvegicus [1] = experiment: Toxicity in HFD-induced hyperlipidemic Charles Foster rat assessed as mortality at 100 mg/kg/day, po administered for 4 weeks; assay type: organism-based; design: route oral; conditions: in vivo, 672 h
In short: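 Male Charles Foster rats (200−225 g) were fed a high-fat diet for 4 weeks, then dosed at 100 mg/kg/d alongside the same diet for 4 more weeks. Survival was monitored. After an overnight fast, blood was drawn and the animals were sacrificed. Macroscopic inspection and autopsy were then performed, with n = 6 per group.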

Rattus norvegicus [2] = experiment: Antihyperlipidemic activity in HFD-induced hyperlipidemic Charles Foster rat assessed as decrease in plasma LDL-phospholipid level at 100 mg/kg, po administered for 4 weeks relative to control; assay type: functional; design: scale not given: the % may be the effect or the level left
In short: (§1)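 After 4 weeks high-fat feeding plus 4 weeks daily dosing, overnight fast, retro-orbital blood into EDTA tubes. Serum split into VLDL, LDL and HDL by polyanionic precipitation; each fraction assayed for TC, PL, TG and apoprotein (mg/dL plasma). Pooled data from 6 rats/group, mean ± SD, dosed groups compared with high-fat group.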

Rattus norvegicus [3] = experiment: Antihyperlipidemic activity in HFD-induced hyperlipidemic Charles Foster rat assessed as increase in serum LCAT enzyme level at 100 mg/kg, po administered for 4 weeks relative to control; assay type: functional
In short: (§2)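 Male Charles Foster rats (200−225 g): high-fat diet 4 weeks, then diet plus daily dosing 4 weeks. Overnight fast, retro-orbital blood in EDTA (3 mg/mL blood), centrifuged to serum. TC, PL, TG in mg/dL; LCAT as nmol cholesterol released/h/L plasma. Mean ± SD; dosed groups compared with high-fat group, P by significance levels.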

Rattus norvegicus [4] = experiment: Antihyperlipidemic activity in Triton WR-1339-induced hyperlipidemic rat assessed as decrease in plasma phospholipid level at 50 mg/kg, po; assay type: functional
In short: (§3)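 Separate set of Triton WR-1339-induced hyperlipidemic rats, oral doses of 50, 100 and 150 mg/kg. Plasma TC, PL, TG in mg/dL; PHLA as […]/h/mL plasma. Mean ± SD of six rats versus Triton group.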

Rattus norvegicus [5] = experiment: Antihyperlipidemic activity in HFD-induced hyperlipidemic Charles Foster rat assessed as decrease in plasma LDL-total cholesterol level at 100 mg/kg, po administered for 4 weeks relative to control; assay type: functional; design: scale not given: the % may be the effect or the level left; in short: as §1
Rattus norvegicus [6] = experiment: Antihyperlipidemic activity in Triton WR-1339-induced hyperlipidemic rat assessed as increase in PHLA enzyme level at 100 mg/kg, po; assay type: functional
In short: (§4)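 Triton WR-1339 given to rats to induce hyperlipidemia; oral dosing. Plasma TC, PL, TG in mg/dL; PHLA as […]/h/mL plasma. Mean ± SD of six rats; Triton group compared with control, Triton plus dosed group compared with Triton group.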

Rattus norvegicus [7] = experiment: Antihyperlipidemic activity in HFD-induced hyperlipidemic Charles Foster rat assessed as increase in cholic acid excretion in feces at 100 mg/kg/day, po administered for 4 weeks measured after 30 days relative to control; assay type: functional
In short: (§5)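 Rats fed high-fat diet 4 weeks, then diet plus daily dosing 4 weeks. Cholic and deoxycholic acid excreted in feces measured; dosed groups compared with high-fat group, control compared with high-fat group.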

Rattus norvegicus [8] = experiment: Antihyperlipidemic activity in po dosed Triton WR-1339-induced hyperlipidemic rat assessed as decrease in plasma triglyceride level; assay type: functional, organism-based; in short: as §4
Rattus norvegicus [9] = experiment: Antiobesity activity in HFD-induced hyperlipidemic Charles Foster rat assessed as decrease in body weight at 100 mg/kg, po administered for 4 weeks; assay type: functional, organism-based; design: dose 100 mg/kg
In short: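 Adult male Charles Foster rats given high-fat or normal diet 4 weeks, then diet plus vehicle or daily dosing 4 more weeks, sacrificed at week 8. Body weight gain, food intake, food efficiency ratio (weight gain/food intake over the period), and mesenteric, gonadal, inguinal and perirenal fat-pad weights recorded; mean ± SD, n = 6.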

Rattus norvegicus [10] = experiment: Antihyperlipidemic activity in Triton WR-1339-induced hyperlipidemic rat assessed as increase in PHLA enzyme level at 50 mg/kg, po; assay type: functional; in short: as §3
Rattus norvegicus [11] = experiment: Antihyperlipidemic activity in po dosed Triton WR-1339-induced hyperlipidemic rat assessed as increase in PHLA; assay type: functional, organism-based; in short: as §4
Rattus norvegicus [12] = experiment: Antihyperlipidemic activity in HFD-induced hyperlipidemic Charles Foster rat assessed as increase in plasma HDL-apoprotein level at 100 mg/kg, po administered for 4 weeks relative to control; assay type: functional; in short: as §1
Rattus norvegicus [13] = experiment: Antihyperlipidemic activity in HFD-induced hyperlipidemic Charles Foster rat assessed as decrease in liver phospholipid level at 100 mg/kg, po administered for 4 weeks relative to control; assay type: functional; design: scale not given: the % may be the effect or the level left
In short: (§6)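 Adult male Charles Foster rats (200−225 g), high-fat diet 4 weeks, then diet plus daily dosing 4 more weeks; overnight fast, sacrifice, liver washed in cold 0.15 M KCl and held at 4 °C. Lipids extracted from liver homogenate in CHCl3/CH3OH (2:1 v/v), TC, PL and TG read in mg/g; pooled data from 6 rats/group, mean ± SD.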

Rattus norvegicus [14] = experiment: Antihyperlipidemic activity in Triton WR-1339-induced hyperlipidemic rat assessed as decrease in plasma triglyceride level at 150 mg/kg, po; assay type: functional; in short: as §3
Rattus norvegicus [15] = experiment: Antihyperlipidemic activity in po dosed Triton WR-1339-induced hyperlipidemic rat assessed as increase in LCAT enzyme level; assay type: functional, organism-based; in short: as §4
Rattus norvegicus [16] = experiment: Antihyperlipidemic activity in HFD-induced hyperlipidemic Charles Foster rat assessed as decrease in liver total cholesterol level at 100 mg/kg, po administered for 4 weeks relative to control; assay type: functional; design: scale not given: the % may be the effect or the level left; in short: as §6
Rattus norvegicus [17] = experiment: Antihyperlipidemic activity in Triton WR-1339-induced hyperlipidemic rat assessed as increase in LCAT enzyme level at 150 mg/kg, po; assay type: functional; in short: as §3
Rattus norvegicus [18] = experiment: Antihyperlipidemic activity in HFD-induced hyperlipidemic Charles Foster rat assessed as decrease in serum total cholesterol level at 100 mg/kg, po administered for 4 weeks relative to control; assay type: functional; design: scale not given: the % may be the effect or the level left; in short: as §2
Rattus norvegicus [19] = experiment: Antihyperlipidemic activity in Triton WR-1339-induced hyperlipidemic rat assessed as decrease in plasma phospholipid level at 100 mg/kg, po relative to control; assay type: functional; design: scale not given: the % may be the effect or the level left; in short: as §4
Rattus norvegicus [20] = experiment: Antihyperlipidemic activity in HFD-induced hyperlipidemic Charles Foster rat assessed as decrease in plasma VLDL-total cholesterol level at 100 mg/kg, po administered for 4 weeks relative to control; assay type: functional; design: scale not given: the % may be the effect or the level left; in short: as §1
Rattus norvegicus [21] = experiment: Antihyperlipidemic activity in Triton WR-1339-induced hyperlipidemic rat assessed as decrease in plasma total cholesterol level at 100 mg/kg, po relative to control; assay type: functional; design: scale not given: the % may be the effect or the level left; in short: as §4
Rattus norvegicus [22] = experiment: Antihyperlipidemic activity in HFD-induced hyperlipidemic Charles Foster rat assessed as reactivation of LPL activity at 100 mg/kg, po administered for 4 weeks relative to control; assay type: functional
In short: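 Male Charles Foster rats fed high-fat diet 4 weeks, then diet plus daily dosing 4 weeks. Liver homogenized (10% w/v) in cold 100 mM phosphate buffer pH 7.2; total lipolytic LPL activity read as nmol free fatty acid formed/h/mg protein; pooled data from 6 rats/group, mean ± SD.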

Rattus norvegicus [23] = experiment: Antihyperlipidemic activity in HFD-induced hyperlipidemic Charles Foster rat assessed as decrease in serum phospholipid level at 100 mg/kg, po administered for 4 weeks relative to control; assay type: functional; design: scale not given: the % may be the effect or the level left; in short: as §2
Rattus norvegicus [24] = experiment: Antihyperlipidemic activity in HFD-induced hyperlipidemic Charles Foster rat assessed as increase in deoxycholic acid excretion in feces at 100 mg/kg/day, po administered for 4 weeks measured after 30 days relative to control; assay type: functional; in short: as §5
Rattus norvegicus [25] = experiment: Antihyperlipidemic activity in HFD-induced hyperlipidemic Charles Foster rat assessed as increase in plasma HDL-triglyceride level at 100 mg/kg, po administered for 4 weeks relative to control; assay type: functional; in short: as §1

Row | SMILES | Activity (Rattus norvegicus [1]) | Activity (Rattus norvegicus [2]) | Activity (Rattus norvegicus [3]) | Activity (Rattus norvegicus [4]) | Activity (Rattus norvegicus [5]) | percent increase (Rattus norvegicus [6]) | Activity (Rattus norvegicus [7]) | Activity (Rattus norvegicus [8]) | Activity (Rattus norvegicus [9]) | percent increase (Rattus norvegicus [10]) | Activity (Rattus norvegicus [11]) | Activity (Rattus norvegicus [12]) | Activity (Rattus norvegicus [13]) | Activity (Rattus norvegicus [14]) | Activity (Rattus norvegicus [15]) | Activity (Rattus norvegicus [16]) | Activity (Rattus norvegicus [17]) | Activity (Rattus norvegicus [18]) | Activity (Rattus norvegicus [19]) | Activity (Rattus norvegicus [20]) | other results
1 | CCOC(=O)CCCOc1ccc(C(c2cn(C)c3ccccc23)c2cn(C)c3ccccc23)cc1 | Non-toxic | 20% | 29% | 16 mg/dL | 22% | 15% | 21% | Dose-dependent effect | Active | 10% | Dose-dependent effect | 14% | 23% | 27 mg/dL | Dose-dependent effect | 26% | 21 nmol/h/mL | 28% | 14% | 15% | Activity (Rattus norvegicus [21]): 20%; Activity (Rattus norvegicus [22]): 14%; Activity (Rattus norvegicus [23]): 25%; Activity (Rattus norvegicus [24]): 31%; Activity (Rattus norvegicus [25]): 14%
2 | CCOC(=O)C(C)Oc1ccc(C(c2cn(CC)c3ccccc23)c2cn(CC)c3ccccc23)cc1 (stereo not given) | Non-toxic | 25% | 32% | 15 mg/dL | 24% | 12% | 26% | Dose-dependent effect | Active | 11% | Dose-dependent effect | 16% | 28% | 26 mg/dL | Dose-dependent effect | 23% | 18 nmol/h/mL | 25% | 23% | 21% | Activity (Rattus norvegicus [21]): 22%; Activity (Rattus norvegicus [22]): 20%; Activity (Rattus norvegicus [23]): 24%; Activity (Rattus norvegicus [24]): 28%; Activity (Rattus norvegicus [25]): 11%
